Here are results for four compounds from ChEMBL document CHEMBL1141159, “Design, synthesis, and antiviral activity of 2'-deoxy-2'-fluoro-2'-C-methylcytidine, a potent inhibitor of hepatitis C virus replication” (2005).

What all share (format): functional
Assay [1] can be described thus: Cytotoxic concentration against bovine viral diarrhea virus (BVDV) in MDBK cells. Conditions: Bos taurus. Summed up: (§1)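 Cytotoxicity (CC50) read by MTS colorimetric cell-proliferation assay after 4 days of compound exposure.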
The test system of assay [2] is Huh-7. The assay can be described thus: Cytotoxic concentration against HCV replication RNA levels in Huh7 cells determined by HCV replicon assay. To be noted: Homo sapiens. The essentials:
as §1
Background: A replicon is a self-replicating genome or part of one, used to study replication in cells.

Assay [3] can be described thus: Effective concentration required to reduce cytopathic effects caused by bovine viral diarrhea virus (BVDV) in MDBK cells by 90%. To be noted: Bos taurus. A general note: Protection from cytopathic effect is a common read-out in antiviral testing.
For assay [4], the system named is Huh-7. The experiment in a line: Effective concentration required to reduce HCV replication RNA levels in Huh7 cells by 90% determined by HCV replicon assay. To be noted: Homo sapiens. The essentials: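 Subgenomic HCV replicon cells were treated with compound, and HCV RNA was quantified by real-time quantitative RT-PCR to derive the concentration giving 90% reduction.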

For the compound `C[C@@]1(F)[C@H](O)[C@@H](CO)O[C@H]1n1ccc(N)nc1=O`, the 50% cytotoxic concentration (CC50) in assay [1] and in assay [2] was above 100 µM throughout. For the same compound, the EC90 in assay [3] was above 100 µM; in assay [4] it was 5.4 µM.

On to `C[C@@]1(O)[C@H](O)[C@@H](CO)O[C@H]1n1ccc(N)nc1=O`, for which the CC50 in assay [1] and in assay [2] was above 100 µM throughout. Further, the values for the EC90 in assay [3] and in assay [4] were 2.3 µM and 19 µM, respectively.

In the case of `Nc1ccn([C@@H]2O[C@H](CO)[C@@H](O)[C@@H]2F)c(=O)n1`, the half-maximal cytotoxic concentration (CC50) in assay [1] and in assay [2] was above 100 µM in each case. In addition, the figures for the EC90 in assay [3] and in assay [4] were above 100 µM and 6.5 µM, respectively.

For `C[C@@]1(F)[C@H](O)[C@@H](CO)O[C@H]1n1ccc(=O)[nH]c1=O`, the CC50 in assay [1] and in assay [2] was above 100 µM throughout. Besides, the concentration for an effect of 90% (EC90) in assay [3] and in assay [4] was above 100 µM each time.

What is called CC50 is the concentration that lowers cell viability or growth by half. High values mean better tolerance by the cells, low ones harm at low concentration. As usually defined, the EC90 is the concentration at which the effect reaches the 90% level. Lower therefore signals an effect from little substance.
